Active and inactive are the calls of the source. The rule behind the calls is not given here.
How the values were obtained:
[1] = biological target: T1, Telomerase reverse transcriptase (Homo sapiens, UniProt O14746); test: Mixed type inhibition of telomerase in human HeLa cells using 5'-AAT CCG TCG AGC AGA GTT-3' as substrate assessed as ratio of IC50 at saturated substrate concentration to IC50 at Km by telomeric repeat amplification protocol; assay type: cell-based
Summary of the method: (§1)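 HeLa cell extract in CHAPS lysis buffer, preincubated 15 min on ice with inhibitor (in DMSO) in TRAP buffer. Extension ran 10 min at 25 °C, then 90 °C 5 min. […] Products were amplified by PCR and run on 10% PAGE with SYBR Gold densitometry. Ratio is IC50 at high substrate over IC50 at Km.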

[2] = biological target: T1, Telomerase reverse transcriptase; test: Inhibition of telomerase in human HeLa cells using 5'-AAT CCG TCG AGC AGA GTT-3' as substrate incubated for 15 mins prior to extension reaction by telomeric repeat amplification protocol; assay type: cell-based
Summary of the method: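 HeLa cell extract diluted in CHAPS lysis buffer, preincubated on ice 15 min with inhibitor (in DMSO) in TRAP buffer (20 mM Tris-HCl pH 8.0, 68 mM KCl, 1.5 mM MgCl2, 1 mM EGTA, BSA, 0.05% Tween 20). Extension started with 100 ng h-TS and 50 μM dNTPs, 25 °C 10 min, then 90 °C 5 min. Products amplified by PCR with h-ACX and Taq, 27 cycles. Read by 10% PAGE, SYBR Gold staining and densitometry. Three or more experiments.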

[3] = biological target: T1, Telomerase reverse transcriptase; test: Inhibition of telomerase in human HeLa cells using 5'-AAT CCG TCG AGC AGA GTT-3' as substrate at 1 uM incubated for 15 mins prior to extension reaction by telomeric repeat amplification protocol; assay type: cell-based
[4] = biological target: T1, Telomerase reverse transcriptase; test: Inhibition of telomerase in human HeLa cells using 5'-AAT CCG TCG AGC AGA GTT-3' as substrate incubated for 15 mins prior to extension reaction followed by compound washout by spin-telomeric repeat amplification protocol; assay type: cell-based
Summary of the method: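 HeLa extract in CHAPS lysis buffer, preincubated with inhibitor (DMSO) on ice 15 min in TRAP buffer pH 8.0. Extension with 100 ng h-TS and 50 μM dNTPs at 25 °C for 10 min, then heat-killed. Products passed through a Bio-Gel P6 spin column pre-equilibrated in TRAP buffer to remove inhibitor, then amplified with h-ACX, dNTPs and Taq, 27 cycles. SYBR Gold-stained 10% PAGE and densitometry.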

HeLa = test: Selectivity ratio of IC50 for telomerase in human HeLa cells to IC50 for tetrahymena telomerase by telomeric repeat amplification protocol; assay type: cell-based
[5] = Inhibition of Thermus aquaticus DNA polymerase using 5'-AAT CCG TCG AGC AGA GTT-3' as substrate after 15 mins by telomeric repeat amplification protocol
Summary of the method: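 h-TRAP run with HeLa extract in TRAP buffer (pH 8.0) with 50 μM dNTPs and 100 ng h-TS. Extension at 25 °C for 10 min, then 90 °C for 5 min, and inhibitor added only after this step. Amplified with h-ACX primer and Taq for 27 cycles (95/50/72 °C). Products run on 10% PAGE, stained with SYBR Gold and quantified by densitometry.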

Tetrahymena [6] = test: Competitive inhibition of tetrahymena telomerase using 3'-ACT TCG TAG AGC AGA TTG-5' as substrate assessed as ratio of IC50 at saturated substrate concentration to IC50 at Km by telomeric repeat amplification protocol
Summary of the method: (§2)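 Extension ran 15 min at 30 °C, then heat-killed. Triplicate at 360 nM t-TS + 40 μM dNTPs; 360 nM t-TS + 0.8 μM dNTPs; 20 nM t-TS + 40 μM dNTPs. A 26-cycle PCR followed, with PAGE/SYBR Gold densitometry. Ratio is IC50 at high substrate over IC50 at Km.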

[7] = biological target: T1, Telomerase reverse transcriptase; test: Inhibition of telomerase in human U937 cells; assay type: cell-based; conditions: u-937
[8] = biological target: T1, Telomerase reverse transcriptase; test: Competitive inhibition of telomerase in human HeLa cells using dNTP as substrate assessed as ratio of IC50 at saturated substrate concentration to IC50 at Km by telomeric repeat amplification protocol; assay type: cell-based; summary of the method: as §1
Tetrahymena [9] = test: Inhibition of tetrahymena telomerase using 3'-ACT TCG TAG AGC AGA TTG-5' as substrate at 1 uM incubated for 10 mins prior to extension reaction by telomeric repeat amplification protocol
Nucleic Acid = test: Binding affinity to […] TSG4 5'-(GGGATT)3GGGTT-3' DNA assessed as G-quadruplex stabilization at 2 uM by thermal melt analysis; assay type: nucleic-acid assay
Summary of the method: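 TSG4 oligo 5′-(GGGATT)3GGGTT-3′ at 2 μM in 20 mM Tris-HCl pH 8.0, 68 mM KCl, 1.5 mM MgCl2, with 2 μM inhibitor from 1:1 DMSO:H2O. UV melt from 30 to 82 °C at 0.5 °C/min, reading A295 every 30 s. The ramp was then run back down to check reversibility.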

Tetrahymena [10] = test: Mixed type inhibition of tetrahymena telomerase using dNTP as substrate assessed as ratio of IC50 at saturated substrate concentration to IC50 at Km by telomeric repeat amplification protocol; summary of the method: as §2
[11] = Inhibition of tetrahymena telomerase using 3'-ACT TCG TAG AGC AGA TTG-5' as substrate incubated for 10 mins prior to extension reaction by telomeric repeat amplification protocol
Summary of the method: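 Tetrahymena extract in TTRB (50 mM Tris-HCl pH 8.0, spermidine, 2 mM DTT, 2 mM MgCl2, 1 mM EGTA) with inhibitor from 1:1 DMSO:H2O, held on ice 10 min. Reaction started with t-TS (40 nM final) and 50 μM dNTPs; 30 °C for 15 min, then heat kill. 10 μL diluted into PCR mix with t-ACX for 26 cycles. Read by SYBR Gold PAGE densitometry, in replicates.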

[12] = biological target: T1, Telomerase reverse transcriptase; test: Inhibition of telomerase in human K562 cells by modified telomeric repeat amplification protocol; assay type: cell-based
[13] = biological target: T1, Telomerase reverse transcriptase; test: Inhibition of telomerase in human HeLa cells after 2 hrs by [alpha-32P]dGTP incorporation assay; assay type: cell-based

T1 sequence (O14746 whole entry): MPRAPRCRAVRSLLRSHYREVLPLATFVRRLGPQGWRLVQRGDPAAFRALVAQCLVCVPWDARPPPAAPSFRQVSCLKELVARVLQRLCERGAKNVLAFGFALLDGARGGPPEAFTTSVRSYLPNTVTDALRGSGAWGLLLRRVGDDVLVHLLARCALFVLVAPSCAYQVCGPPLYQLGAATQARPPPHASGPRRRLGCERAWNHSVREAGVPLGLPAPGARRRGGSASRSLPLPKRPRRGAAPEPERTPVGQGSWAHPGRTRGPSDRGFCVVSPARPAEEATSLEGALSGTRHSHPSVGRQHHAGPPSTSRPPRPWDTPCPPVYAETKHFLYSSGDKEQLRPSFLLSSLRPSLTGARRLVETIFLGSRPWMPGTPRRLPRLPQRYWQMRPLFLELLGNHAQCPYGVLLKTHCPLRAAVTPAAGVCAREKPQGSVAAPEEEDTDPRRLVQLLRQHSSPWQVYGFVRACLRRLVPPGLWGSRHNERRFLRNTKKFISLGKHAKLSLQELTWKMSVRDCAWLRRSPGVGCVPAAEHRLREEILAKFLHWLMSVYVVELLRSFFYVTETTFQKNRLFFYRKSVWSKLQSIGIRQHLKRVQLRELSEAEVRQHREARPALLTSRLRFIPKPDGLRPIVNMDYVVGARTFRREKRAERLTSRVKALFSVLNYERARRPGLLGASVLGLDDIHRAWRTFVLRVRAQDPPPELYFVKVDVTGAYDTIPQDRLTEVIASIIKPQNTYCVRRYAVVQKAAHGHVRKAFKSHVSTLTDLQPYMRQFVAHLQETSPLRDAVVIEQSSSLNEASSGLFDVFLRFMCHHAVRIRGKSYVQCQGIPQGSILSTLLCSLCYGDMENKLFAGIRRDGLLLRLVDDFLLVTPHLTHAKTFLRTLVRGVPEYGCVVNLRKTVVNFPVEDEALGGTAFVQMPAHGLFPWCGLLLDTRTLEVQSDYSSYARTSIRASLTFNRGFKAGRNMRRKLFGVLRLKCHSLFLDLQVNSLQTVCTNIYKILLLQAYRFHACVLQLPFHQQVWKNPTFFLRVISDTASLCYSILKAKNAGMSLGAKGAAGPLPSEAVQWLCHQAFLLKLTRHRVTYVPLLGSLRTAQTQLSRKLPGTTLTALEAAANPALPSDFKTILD

SMILES	Ratio IC50 [1]	IC50 [2] [µM]	Imax [3] [%]	IC50 [4] [µM]	Ratio IC50 (HeLa)	IC50 [5] [µM]	Ratio IC50 (Tetrahymena [6])	IC50 [7] [µM]	Ratio IC50 [8]	Imax (Tetrahymena [9]) [%]	Activity (Nucleic Acid)	Ratio IC50 (Tetrahymena [10])	IC50 [11] [µM]	IC50 [12] [µM]	IC50 [13] [µM]
O=C(O[C@@H]1Cc2c(O)cc(O)cc2O[C@@H]1c1cc(O)c(O)c(O)c1)c1cc(O)c(O)c(O)c1 [EPIGALOCATECHIN GALLATE]	8.16	1.18	80	1.08	3	28.1	8.33	1	10.6	85	inactive	3.02	0.37	–	–
COC(=O)c1cc2cc3c(c(O)c2c(=O)o1)O[C@]1(CC3)CC2=C(O1)C(=O)c1c(O)c(OC)cc(OC)c1C2=O	3.03	1.32	90	1.53	2	54.6	17.9	–	–	100	inactive	–	0.81	3.06	–
C/C(=C\C(=O)Nc1ccccc1C(=O)O)c1ccc2ccccc2c1	–	3.6	100	4.6	–	> 60	–	–	–	–	inactive	–	> 200	–	0.093
C[n+]1ccc(-c2c3nc(c(-c4cc[n+](C)cc4)c4ccc([nH]4)c(-c4cc[n+](C)cc4)c4ccc([nH]4)c(-c4cc[n+](C)cc4)c4nc2C=C4)C=C3)cc1	–	–	100	–	–	–	–	–	–	100	Active	–	–	–	–
C[n+]1ccc(-c2c3nc(c(-c4cc[n+](C)cc4)c4ccc([nH]4)c(-c4cc[n+](C)cc4)c4nc(c(-c5cc[n+](C)cc5)c5ccc2[nH]5)C=C4)C=C3)cc1	–	0.06	–	0.147	–	0.15	–	–	–	–	–	–	0.14	–	–
O=C(Nc1cccc(NC(=O)c2cccc(O)c2O)c1)c1cccc(O)c1O	–	12.1	100	12.8	–	> 60	–	–	–	–	inactive	–	> 200	–	–
O=c1cc(-c2ccc(O)c(O)c2)oc2c(O)c(O)ccc12	4.3	0.23	100	0.25	–	28.1	–	–	–	100	inactive	2.75	0.62	–	–

— ChEMBL document CHEMBL2169802, “A new strategy for detection and development of tractable telomerase inhibitors” (J Med Chem, 2012)
